ChEMBL document CHEMBL1129795, “2-Azetidinone cholesterol absorption inhibitors: structure-activity relationships on the heterocyclic nucleus” (1996)

What was measured:
Cricetinae gen. sp. [1] = experiment: In vivo cholesterol absorption inhibitory activity using 7-day cholesterol-fed hamster model (expressed as percent change in serum cholesterol at 50 mg/kg/day); format: functional, Cricetulus griseus
How it was run: (§1)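 Hamsters were fed a high-cholesterol diet for 7 days and gavaged once daily with compound in 0.2 mL corn oil. On the last day, animals were sacrificed and hepatic and serum lipids were determined. Results are given as percent change in hepatic cholesteryl ester or serum cholesterol concentration versus diet-fed controls gavaged with corn oil without drug.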

Cricetinae gen. sp. [2] = experiment: In vivo for cholesterol absorption inhibitory activity using 7-day cholesterol-fed hamster model (expressed as percent change in cholesteryl esters at 50 mg/kg/day); format: functional, Cricetulus griseus; how it was run: as §1

Compound	Change (Cricetinae gen. sp. [1]) [%]	Change (Cricetinae gen. sp. [2]) [%]
COc1ccc([C@@H]2[C@@H](CCCc3ccccc3)C(=O)N2c2cc(F)cc(F)c2)cc1	-52	-93
COc1ccc(N2C(=O)C(CCCc3ccccc3)[C@]2(c2ccc(OC)cc2)C(F)(F)F)cc1 (stereo partly drawn)	0	-11
COc1ccc([C@@H]2[C@@H](CCCc3ccccc3)C(=O)N2C2CCCCC2)cc1	0	0
COc1ccc([C@@H]2[C@@H](CCCc3ccccc3)C(=O)N2C)cc1	0	0
COc1ccc([C@@H]2[C@@H](CCCc3ccccc3)C(=O)N2c2ccc(Oc3ccccc3)cc2)cc1	-28	-49
CC[C@H]1C(=O)N(c2ccc(OC)cc2)[C@@H]1c1ccc(OC)cc1	0	0
COc1ccc(N2C(=O)C(CCCc3ccccc3)C23c2ccc(OC)cc2-c2cc(OC)ccc23)cc1 (stereo not drawn)	-22	-22
COc1ccc(C(=O)N2C(=O)[C@H](CCCc3ccccc3)[C@H]2c2ccc(OC)cc2)cc1	-25	0
COc1ccc(N2C(=O)[C@@H](CCCc3ccccc3)[C@H]2c2ccc(S)cc2)cc1	-19	0
COc1ccc([C@H]2N(c3ccc(OC)cc3)C(=O)[C@]2(C)CCCc2ccccc2)cc1	0	21
COc1ccc([C@@H]2[C@@H](CCCc3ccccc3)C(=O)N2c2ccc(C#N)cc2)cc1	-35	-74
COc1ccc([C@H]2N(c3ccc(OC)cc3)C(=O)[C@@]2(Cc2ccccc2)c2ccccc2)cc1	16	16
COc1ccc([C@@H]2[C@@H](CCCc3ccccc3)C(=O)N2c2ccc(OC)cc2)cc1 [SCH-48461]	-29	-77.5
COc1ccc([C@@H]2[C@H](CCCc3ccccc3)C(=O)N2c2ccc(OC)cc2)cc1	-45	-95
COc1ccc([C@H]2N(c3ccccc3)C(=O)[C@]2(F)CCCc2ccccc2)cc1	-10	-17
CC[C@]1(CCCc2ccccc2)C(=O)N(c2ccc(OC)cc2)[C@@H]1c1ccccc1	-12	-29
COc1ccc([C@@H]2[C@@H](CCCc3ccccc3)C(=O)N2C(=O)c2ccccc2)cc1	0	16

Compound	Change (Cricetinae gen. sp. [1]) [%]	Change (Cricetinae gen. sp. [2]) [%]
CCN(CC)c1ccc(N2C(=O)[C@H](CCCc3ccccc3)[C@H]2c2ccc(OC)cc2)cc1	-51	-95
COc1ccc([C@@H]2[C@@H](CCCc3ccccc3)C(=O)N2c2ccc(C)c(C)c2)cc1	-21	-39
COc1ccc([C@@H]2[C@@H](CCCc3ccccc3)C(=O)N2c2ccccc2)cc1	-49	-95
COc1ccc([C@@H]2[C@@H](CCCC3CCCCC3)C(=O)N2c2ccc(OC)cc2)cc1	-23	-47
COc1ccc(N2C(=O)[C@@H](CCCc3ccccc3)[C@H]2c2ccc(OC(C)C)cc2)cc1	-28	-78
COc1ccc([C@@H]2[C@@H](CCCc3ccccc3)C(=O)N2c2ccc(S(C)(=O)=O)cc2)cc1	0	-39
COc1ccc(N2C(=O)[C@H](CCCc3ccccc3)[C@H]2c2ccccc2OC)cc1	0	0
COc1ccc(N2C(=O)[C@H](CCCc3ccccc3)[C@H]2c2ccc(OC)cc2OC)cc1	-26	-78
COc1ccc([C@@H]2[C@@H](CCCc3ccccc3)C(=O)N2C23C[C@H]4C[C@@H](C2)C[C@@H](C3)C4)cc1	0	0
COc1ccc([C@@H]2[C@@H](CCCc3ccccc3)C(=O)N2c2ccc(SC)cc2)cc1	-26	-70
COc1ccc(N2C(=O)[C@H](CCCc3ccccc3)[C@H]2c2ccc(OC(F)(F)F)cc2)cc1	0	-29
COc1ccc([C@@H]2[C@@H](CCCc3ccccc3)C(=O)N2c2ccc(C(C)=O)cc2)cc1	-40	-90
COc1ccc([C@@H]2[C@@H](CCCc3ccccc3)C(=O)N2c2cccc(OC)c2)cc1	-38	-91
COc1ccc([C@@H]2[C@H](CCCCCc3ccccc3)C(=O)N2c2ccc(OC)cc2)cc1	-24	-70
CC[C@@]1(CCCc2ccccc2)C(=O)N(c2ccc(OC)cc2)[C@@H]1c1ccc(OC)cc1	0	0
C=CCN1C(=O)[C@H](CCCc2ccccc2)[C@H]1c1ccc(OC)cc1	0	0
COc1ccc(N2C(=O)[C@H](CCCc3ccccc3)[C@H]2c2ccc(F)cc2)cc1	0	12
